Experimental data: ChEMBL document CHEMBL4689842, “EUbOPEN Chemogenomics Library wave 1” (2021)

Tests used:
Type in all cases: toxicity, cell-based
Fibroblast = experiment: Multiplex assay against human fibroblast
In short: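 Per cents of healthy-nucleus cells form the tubulin, mitochondrial-mass and membrane-permeability phenotype values. Live cells were stained at seeding with Hoechst33342, BioTracker Green Microtubule Cytoskeleton Dye, MitoTracker Red and Annexin V Alexa Fluor 680. After compound addition they were imaged on a CQ1 microscope at 37°C and 5% CO2, and CellPathfinder machine-learning gating split them into Hoechst high-intensity objects or normal cells, normal cells into healthy, pyknosed or fragmented nuclei, and pyknosed cells into mitotic or apoptotic.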

HEK-293T = experiment: Incucyte cell viability with HEK293T; conditions: human, 10 µM, compound concentration 10 uM; further: filed as whole numbers so only -1 and 0 and 1 occur
U2OS = experiment: Incucyte cell viability with U2OS; conditions: human, 10 µM, compound concentration 10 uM; further: filed as whole numbers so only -1 and 0 and 1 occur
[1] = 24 h, 10 µM, compound concentration 10 uM, replicate 1
[2] = 24 h, 10 µM, compound concentration 10 uM, replicate 2
[3] = 48 h, 1 µM, compound concentration 1 uM, replicate 1
[4] = 48 h, 1 µM, compound concentration 1 uM, replicate 2
[5] = 48 h, 10 µM, compound concentration 10 uM, replicate 1
[6] = 48 h, 10 µM, compound concentration 10 uM, replicate 2
[7] = 12 h, replicate number 1, timepoint 12 hours
[8] = 18 h, replicate number 1, timepoint 18 hours
[9] = 24 h, replicate number 1, timepoint 24 hours

In the case of `CCn1c(-c2nonc2N)nc2cnc(Oc3cccc(NC(=O)c4ccc(OCCN5CCOCC5)cc4)c3)cc21` [GSK-269962A], the “Population Hoechst High Intensity Objects (%)” value (Fibroblast; [1]) is reported as 12%, the “Population Membrane Permeable-Phenotype (%)” value (Fibroblast; [1]) is reported as 11% and the “Population Mitochondria Different-Phenotype (%)” value (Fibroblast; [1]) is reported as 58%. For the same compound, the “Population Mitotic Cells (%)” value (Fibroblast; [1]) was 42%, the “Population Normal (%)” value (Fibroblast; [1]) was 87% and the “Population Pyknosed Nuclei (%)” value (Fibroblast; [1]) was 20%. For the same compound, the “Population Tubulin-Different-Phenotype (%)” value (Fibroblast; [1]) was 81%, the “Total Cell Count” value (Fibroblast; [1]) was 258 and the “Population Apoptotic (%)” value (Fibroblast; [2]) was 53%. For the same compound, the “Population Fragmented Nuclei (%)” value (Fibroblast; [2]) was 30%, the “Population Healthy Nuclei (%)” value (Fibroblast; [2]) was 52% and the “Population Hoechst High Intensity Objects (%)” value (Fibroblast; [2]) was 5%. For the same compound, the “Population Membrane Permeable-Phenotype (%)” value (Fibroblast; [2]) was 67%, the “Population Mitochondria Different-Phenotype (%)” value (Fibroblast; [2]) was 97% and the “Population Mitotic Cells (%)” value (Fibroblast; [2]) was 46%. The “Population Normal (%)” value (Fibroblast; [2]) was 94%, the “Population Pyknosed Nuclei (%)” value (Fibroblast; [2]) was 17% and the “Population Tubulin-Different-Phenotype (%)” value (Fibroblast; [2]) was 100%. The “Total Cell Count” value (Fibroblast; [2]) was 73, the “Population Apoptotic (%)” value (Fibroblast; [3]) was 57% and the “Population Fragmented Nuclei (%)” value (Fibroblast; [3]) was 28%. The “Population Healthy Nuclei (%)” value (Fibroblast; [3]) was 58%, the “Population Hoechst High Intensity Objects (%)” value (Fibroblast; [3]) was 11% and the “Population Membrane Permeable-Phenotype (%)” value (Fibroblast; [3]) was 12%. The “Population Mitochondria Different-Phenotype (%)” value (Fibroblast; [3]) was 3%, the “Population Mitotic Cells (%)” value (Fibroblast; [3]) was 42% and the “Population Normal (%)” value (Fibroblast; [3]) was 88%. The “Population Pyknosed Nuclei (%)” value (Fibroblast; [3]) was 13%, the “Population Tubulin-Different-Phenotype (%)” value (Fibroblast; [3]) was 29% and the “Total Cell Count” value (Fibroblast; [3]) was 120. For the same compound, the “Population Apoptotic (%)” value (Fibroblast; [4]) was 66%, the “Population Fragmented Nuclei (%)” value (Fibroblast; [4]) was 27% and the “Population Healthy Nuclei (%)” value (Fibroblast; [4]) was 69%. For the same compound, the “Population Hoechst High Intensity Objects (%)” value (Fibroblast; [4]) was 12%, the “Population Membrane Permeable-Phenotype (%)” value (Fibroblast; [4]) was 3% and the “Population Mitochondria Different-Phenotype (%)” value (Fibroblast; [4]) was 0%. The “Population Mitotic Cells (%)” value (Fibroblast; [4]) was 33%, the “Population Normal (%)” value (Fibroblast; [4]) was 87% and the “Population Pyknosed Nuclei (%)” value (Fibroblast; [4]) was 3%. For the same compound, the “Population Tubulin-Different-Phenotype (%)” value (Fibroblast; [4]) was 22%, the “Total Cell Count” value (Fibroblast; [4]) was 96 and the “Population Apoptotic (%)” value (Fibroblast; [5]) was 50%. For the same compound, the “Population Fragmented Nuclei (%)” value (Fibroblast; [5]) was 36%, the “Population Healthy Nuclei (%)” value (Fibroblast; [5]) was 50% and the “Population Hoechst High Intensity Objects (%)” value (Fibroblast; [5]) was 20%. The “Population Membrane Permeable-Phenotype (%)” value (Fibroblast; [5]) was 6%, the “Population Mitochondria Different-Phenotype (%)” value (Fibroblast; [5]) was 38% and the “Population Mitotic Cells (%)” value (Fibroblast; [5]) was 50%. The “Population Normal (%)” value (Fibroblast; [5]) was 79%, the “Population Pyknosed Nuclei (%)” value (Fibroblast; [5]) was 13% and the “Population Tubulin-Different-Phenotype (%)” value (Fibroblast; [5]) was 80%. For the same compound, the “Total Cell Count” value (Fibroblast; [5]) was 240, the “Population Healthy Nuclei (%)” value (Fibroblast; [6]) was 58% and the “Population Hoechst High Intensity Objects (%)” value (Fibroblast; [6]) was 22%. For the same compound, the “Population Membrane Permeable-Phenotype (%)” value (Fibroblast; [6]) was 3%, the “Population Mitochondria Different-Phenotype (%)” value (Fibroblast; [6]) was 17% and the “Population Normal (%)” value (Fibroblast; [6]) was 77%. The “Population Pyknosed Nuclei (%)” value (Fibroblast; [6]) was 4%, the “Population Tubulin-Different-Phenotype (%)” value (Fibroblast; [6]) was 86% and the “Total Cell Count” value (Fibroblast; [6]) was 172. The “Growth Rate” value (HEK-293T; 0 h, replicate number 1, timepoint 0 hours) was 1, the “Growth Rate” value (HEK-293T; 0 h, replicate number 2, timepoint 0 hours) was 0 and the “Growth Rate” value (HEK-293T; 6 h, replicate number 1, timepoint 6 hours) was 0. For the same compound, the “Growth Rate” value (HEK-293T; [7]) was 0, the “Growth Rate” value (HEK-293T; [8]) was 0 and the “Growth Rate” value (HEK-293T; [9]) was 0. The “Growth Rate” value (U2OS; [7]) was 1, the “Growth Rate” value (U2OS; [8]) was 1 and the “Growth Rate” value (U2OS; [9]) was 1.
